This passage reports MIC and Activity results from ChEMBL document CHEMBL5223087, “First-in-Class Cyclic Temporin L Analogue: Design, Synthesis, and Antimicrobial Assessment” (J Med Chem, 2021).

One data set concerns Escherichia coli. Briefly: Antimicrobial activity against Escherichia coli ATCC 25922 assessed as reduction in bacterial growth incubated for 16 to 18 hrs by microdilution susceptibility test. It is filed as functional. To be noted: time 16-18 hrs. A digest of the protocol: (§1)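 Broth microdilution in Mueller–Hinton broth. Mid-log bacteria at 1 × 10⁶ CFU/mL final, peptide twofold serial dilutions 100 to 0.78 μM final. Incubated 16–18 h at 37 °C. MIC taken as the lowest concentration giving total (100%) growth inhibition.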

The test system of data set [1] is Staphylococcus epidermidis. The data set can be described thus: Antimicrobial activity against Staphylococcus epidermidis ATCC 12228 assessed as reduction in bacterial growth incubated for 16 to 18 hrs by microdilution susceptibility test. It is filed as functional. Particulars: time 16-18 hrs. The essentials: as §1
The test system of the next data set is Priestia megaterium. The data set can be described thus: Antimicrobial activity against Bacillus megaterium Bm11 assessed as reduction in bacterial growth incubated for 16 to 18 hrs by microdilution susceptibility test. It is filed as functional. To be noted: time 16-18 hrs. The essentials:
as §1

In the next data set the test system is Acinetobacter baumannii. Briefly: Antimicrobial activity against Acinetobacter baumannii ATCC 19606 assessed as reduction in bacterial growth incubated for 16 to 18 hrs by microdilution susceptibility test. It is filed as functional. Particulars: time 16-18 hrs. A digest of the protocol: as §1
The test system of the next data set is Staphylococcus aureus. The data set can be described thus: Antimicrobial activity against Staphylococcus aureus ATCC 25923 assessed as reduction in bacterial growth incubated for 16 to 18 hrs by microdilution susceptibility test. It is filed as functional. Particulars: time 16-18 hrs. A digest of the protocol: as §1
Another data set relates to Pseudomonas aeruginosa. The data set can be described thus: Antimicrobial activity against Pseudomonas aeruginosa ATCC 27853 assessed as reduction in bacterial growth incubated for 16 to 18 hrs by microdilution susceptibility test. It is filed as functional. Particulars: time 16-18 hrs. A digest of the protocol:
as §1

Data set [2] deals with HaCaT. The data set can be described thus: Cytotoxicity against human HaCaT cells assessed as reduction in cell viability at 50 uM measured after 24 hrs by MTT assay. It is filed as toxicity, cell-based. The essentials:
(§2)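 HaCaT keratinocytes seeded at 4 × 10⁴/well in DMEM with 4 mM glutamine and 2% FBS, no antibiotics, overnight at 37 °C, 5% CO2. Medium replaced with peptide-containing DMEMg for 2 or 24 h. MTT 0.5 mg/mL in Hank's buffer 4 h, formazan dissolved in acidified isopropanol, A570. Viability as % of untreated cells; mean of three independent experiments ± SEM.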

Data set [3] has as its system HaCaT. Briefly: Cytotoxicity against human HaCaT cells assessed as reduction in cell viability at 50 uM measured after 2 hrs by MTT assay. It is filed as toxicity, cell-based. A digest of the protocol: as §2
For data set [4], the system named is HaCaT. The data set can be described thus: Cytotoxicity against human HaCaT cells assessed as reduction in cell viability at 25 uM measured after 2 hrs by MTT assay. It is filed as toxicity, cell-based. A digest of the protocol: as §2

In brackets after ≈: the same amount, converted by molar mass. Bridge positions count the residues as written; N and C are the ends. Square brackets hold non-standard residues; d marks the D form. Triazole bridges read from a SMILES are 1,4-linked. Peptide text beside a SMILES is read from it. dLys(N3) = [N-]=[N+]=NCCCC[C@@H](N)C(=O)O; Lys(N3) = [N-]=[N+]=NCCCC[C@H](N)C(=O)O; Pra = C#CC[C@H](N)C(=O)O A value given as a limit tells only on which side of the number the result lay.

Regarding `CC(C)C[C@H](NC(=O)[C@@H]1CCC(=O)NCCCC[C@H](NC(=O)[C@H](Cc2c[nH]c3ccccc23)NC(=O)[C@@H]2CCCN2C(=O)[C@@H](NC(=O)[C@@H](N)Cc2ccccc2)C(C)C)C(=O)N[C@@H](CO)C(=O)N[C@@H](CCCCN)C(=O)N[C@@H](Cc2ccccc2)C(=O)N[C@H](CC(C)C)C(=O)NCC(=O)N[C@@H](CCCNC(=N)N)C(=O)N1)C(N)=O` (H-FVPWKSKF[dL]GREL-NH2; lactam 5-12), the MIC with Escherichia coli is more than 100 µM; in data set [1], more than 100 µM; with Priestia megaterium, 100 µM (≈ 159 µg/mL); in the data set on Acinetobacter baumannii, more than 100 µM; with Staphylococcus aureus, more than 100 µM; in the data set on Pseudomonas aeruginosa it was more than 100 µM.
In the case of `CC[C@H](C)[C@@H]1NC(=O)[C@H](CCCNC(=N)N)NC(=O)CNC(=O)[C@@H](CC(C)C)NC(=O)[C@H](Cc2ccccc2)NC(=O)[C@H](CCCCN)NC(=O)[C@@H](NC(=O)[C@H](Cc2ccccc2)NC(=O)[C@H](Cc2c[nH]c3ccccc23)NC(=O)[C@@H]2CCCN2C(=O)[C@@H](NC(=O)[C@@H](N)Cc2ccccc2)C(C)C)Cc2cn(nn2)CCCC[C@@H](C(N)=O)NC1=O` (H-FVPWF[Pra]KF[dL]GRI[Lys(N3)]-NH2; triazole 6-13), the MIC (with Escherichia coli; in data set [1]; with Acinetobacter baumannii; in the data set with Staphylococcus aureus; in the data set on Pseudomonas aeruginosa) was more than 100 µM in each case.
Turning to `CC[C@H](C)[C@@H]1NC(=O)[C@H](CCCNC(=N)N)NC(=O)CNC(=O)[C@@H](CC(C)C)NC(=O)[C@H](Cc2ccccc2)NC(=O)[C@H](CCCCN)NC(=O)[C@@H](NC(=O)[C@H](Cc2ccccc2)NC(=O)[C@H](Cc2c[nH]c3ccccc23)NC(=O)[C@@H]2CCCN2C(=O)[C@@H](NC(=O)[C@@H](N)Cc2ccccc2)C(C)C)CCCCNC(=O)CC[C@@H](C(N)=O)NC1=O` (H-FVPWFKKF[dL]GRIE-NH2; lactam 6-13), the minimum inhibitory concentration (MIC) (with Escherichia coli; in data set [1]; with Acinetobacter baumannii; with Staphylococcus aureus; in the data set with Pseudomonas aeruginosa) was more than 100 µM throughout.
As to `CC[C@H](C)[C@H](NC(=O)[C@H](CCCNC(=N)N)NC(=O)[C@@H]1CSSC[C@H](NC(=O)[C@H](Cc2ccccc2)NC(=O)[C@H](Cc2c[nH]c3ccccc23)NC(=O)[C@@H]2CCCN2C(=O)[C@@H](NC(=O)[C@@H](N)Cc2ccccc2)C(C)C)C(=O)N[C@@H](CCCCN)C(=O)N[C@@H](Cc2ccccc2)C(=O)N[C@H](CC(C)C)C(=O)N1)C(=O)N[C@@H](CC(C)C)C(N)=O` (H-FVPWFCKF[dL]CRIL-NH2; disulfide 6-10), the MIC in the data set with Staphylococcus aureus was 100 µM (≈ 167 µg/mL); in the data set on Pseudomonas aeruginosa, more than 100 µM.
Regarding `CC[C@H](C)[C@@H]1NC(=O)[C@H](CCCNC(=N)N)NC(=O)CNC(=O)[C@H](NC(=O)[C@H](Cc2ccccc2)NC(=O)[C@H](CCCCN)NC(=O)[C@H](CO)NC(=O)[C@H](Cc2ccccc2)NC(=O)[C@H](Cc2c[nH]c3ccccc23)NC(=O)[C@@H]2CCCN2C(=O)[C@@H](NC(=O)[C@@H](N)Cc2ccccc2)C(C)C)CCCCNC(=O)CC[C@@H](C(N)=O)NC1=O`, the MIC (with Escherichia coli; in data set [1]; with Acinetobacter baumannii; in the data set with Staphylococcus aureus; with Pseudomonas aeruginosa) was more than 100 µM throughout.
`CC[C@H](C)[C@H](NC(=O)[C@H](CCCNC(=N)N)NC(=O)CNC(=O)[C@@H](CC(C)C)NC(=O)[C@@H]1CCC(=O)NCCCC[C@H](NC(=O)[C@@H]2CCCN2C(=O)[C@@H](NC(=O)[C@@H](N)Cc2ccccc2)C(C)C)C(=O)N[C@@H](Cc2ccccc2)C(=O)N[C@@H](CO)C(=O)N[C@@H](CCCCN)C(=O)N1)C(=O)N[C@@H](CC(C)C)C(N)=O` (H-FVPKFSKE[dL]GRIL-NH2; lactam 4-8): the MIC (in the data set on Escherichia coli; in data set [1]; in the data set on Priestia megaterium; with Acinetobacter baumannii; in the data set with Staphylococcus aureus; in the data set with Pseudomonas aeruginosa) was more than 100 µM each time.
On to `CC[C@H](C)[C@H](NC(=O)[C@H](CCCNC(=N)N)NC(=O)CNC(=O)[C@@H](CC(C)C)NC(=O)[C@@H]1CCCCn2cc(nn2)C[C@H](NC(=O)[C@@H]2CCCN2C(=O)[C@@H](NC(=O)[C@@H](N)Cc2ccccc2)C(C)C)C(=O)N[C@@H](Cc2ccccc2)C(=O)N[C@@H](CO)C(=O)N[C@@H](CCCCN)C(=O)N1)C(=O)N[C@@H](CC(C)C)C(N)=O` (H-FVP[Pra]FSK[Lys(N3)][dL]GRIL-NH2; triazole 4-8), for which the MIC (with Escherichia coli; in [1]; with Acinetobacter baumannii; with Staphylococcus aureus; with Pseudomonas aeruginosa) was more than 100 µM throughout.
`CC[C@H](C)[C@H](NC(=O)[C@H](CCCNC(=N)N)NC(=O)CNC(=O)[C@H]1CCCCn2cc(nn2)C[C@H](NC(=O)[C@H](Cc2c[nH]c3ccccc23)NC(=O)[C@@H]2CCCN2C(=O)[C@@H](NC(=O)[C@@H](N)Cc2ccccc2)C(C)C)C(=O)N[C@@H](CO)C(=O)N[C@@H](CCCCN)C(=O)N[C@@H](Cc2ccccc2)C(=O)N1)C(=O)N[C@@H](CC(C)C)C(N)=O` (H-FVPW[Pra]SKF[dLys(N3)]GRIL-NH2; triazole 5-9): the MIC is 100 µM (≈ 160 µg/mL) with Escherichia coli; more than 100 µM in [1]; 100 µM (≈ 160 µg/mL) in the data set with Acinetobacter baumannii; more than 100 µM in the data set on Staphylococcus aureus; more than 100 µM with Pseudomonas aeruginosa.
As for `CC(C)C[C@H](NC(=O)[C@@H]1CCCCn2cc(nn2)C[C@H](NC(=O)[C@H](CCCCN)NC(=O)[C@H](CO)NC(=O)[C@H](Cc2ccccc2)NC(=O)[C@H](Cc2c[nH]c3ccccc23)NC(=O)[C@@H]2CCCN2C(=O)[C@@H](NC(=O)[C@@H](N)Cc2ccccc2)C(C)C)C(=O)N[C@H](CC(C)C)C(=O)NCC(=O)N[C@@H](CCCNC(=N)N)C(=O)N1)C(N)=O` (H-FVPWFSK[Pra][dL]GR[Lys(N3)]L-NH2; triazole 8-12), the minimum inhibitory concentration (MIC) (in [1]; with Staphylococcus aureus; with Pseudomonas aeruginosa) was more than 100 µM throughout.
Turning to `CC[C@H](C)[C@H](NC(=O)[C@H](CCCNC(=N)N)NC(=O)CNC(=O)[C@H]1CCC(=O)NCCCC[C@H](NC(=O)[C@H](Cc2c[nH]c3ccccc23)NC(=O)[C@@H]2CCCN2C(=O)[C@@H](NC(=O)[C@@H](N)Cc2ccccc2)C(C)C)C(=O)N[C@@H](CO)C(=O)N[C@@H](CCCCN)C(=O)N[C@@H](Cc2ccccc2)C(=O)N1)C(=O)N[C@@H](CC(C)C)C(N)=O` (H-FVPWKSKF[dE]GRIL-NH2; lactam 5-9), the MIC in the data set with Escherichia coli was more than 100 µM; in [1] it was more than 100 µM; with Priestia megaterium, 100 µM (≈ 159 µg/mL); with Acinetobacter baumannii, more than 100 µM; in the data set on Staphylococcus aureus, more than 100 µM; in the data set on Pseudomonas aeruginosa, more than 100 µM.
Regarding `CC(C)C[C@H](NC(=O)[C@@H]1CCC(=O)NCCCC[C@H](NC(=O)[C@H](CCCCN)NC(=O)[C@H](CO)NC(=O)[C@H](Cc2ccccc2)NC(=O)[C@H](Cc2c[nH]c3ccccc23)NC(=O)[C@@H]2CCCN2C(=O)[C@@H](NC(=O)[C@@H](N)Cc2ccccc2)C(C)C)C(=O)N[C@H](CC(C)C)C(=O)NCC(=O)N[C@@H](CCCNC(=N)N)C(=O)N1)C(N)=O` (H-FVPWFSKK[dL]GREL-NH2; lactam 8-12), the minimum inhibitory concentration (MIC) (in the data set with Escherichia coli; in [1]; in the data set with Acinetobacter baumannii; in the data set on Staphylococcus aureus; with Pseudomonas aeruginosa) was more than 100 µM throughout.
As to `CC[C@H](C)[C@H](NC(=O)[C@H](CCCNC(=N)N)NC(=O)[C@@H]1CCCCNC(=O)CC[C@H](NC(=O)[C@H](Cc2ccccc2)NC(=O)[C@H](Cc2c[nH]c3ccccc23)NC(=O)[C@@H]2CCCN2C(=O)[C@@H](NC(=O)[C@@H](N)Cc2ccccc2)C(C)C)C(=O)N[C@@H](CCCCN)C(=O)N[C@@H](Cc2ccccc2)C(=O)N[C@H](CC(C)C)C(=O)N1)C(=O)N[C@@H](CC(C)C)C(N)=O` (H-FVPWFEKF[dL]KRIL-NH2; lactam 6-10), the Activity was less than 20% with HaCaT [2], less than 40% in the data set with HaCaT [3] and 60% with HaCaT [4]. Further, the MIC was 25 µM (≈ 42.6 µg/mL) in the data set with Escherichia coli and more than 100 µM with Pseudomonas aeruginosa.
Regarding `CCC(C)[C@H](NC(=O)[C@H](CCCNC(=N)N)NC(=O)[C@]1(C)CCC/C=C/CCC[C@](C)(NC(=O)[C@H](Cc2ccccc2)NC(=O)[C@H](Cc2c[nH]c3ccccc23)NC(=O)[C@@H]2CCCN2C(=O)[C@@H](NC(=O)[C@@H](N)Cc2ccccc2)C(C)C)C(=O)N[C@@H](CCCCN)C(=O)N[C@@H](Cc2ccccc2)C(=O)N[C@H](CC(C)C)C(=O)N1)C(=O)N[C@@H](CC(C)C)C(N)=O` (some centres undefined), the minimal inhibitory concentration (MIC) was more than 100 µM in the data set on Escherichia coli; more than 100 µM in [1]; 100 µM (≈ 172 µg/mL) in the data set with Priestia megaterium; more than 100 µM with Acinetobacter baumannii; more than 100 µM in the data set on Staphylococcus aureus; more than 100 µM with Pseudomonas aeruginosa.
